In ChEMBL document CHEMBL1124897, “(1-Pyrenylmethyl)amino alcohols, a new class of antitumor DNA intercalators. Discovery and initial amine side chain structure-activity studies” (1990):
Active and inactive are the calls of the source. The calls are words filed in the database; no cut-off is given here.

Tests used:
P388 [1] = assay: In vivo antitumor activity against murine lymphocytic leukemia P388, measured as percent increase in life span; type: functional, organism-based; conditions: Mus musculus
Procedure, shortened: (§1)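 Male CD2-F1 mice (20 ± 3 g) implanted ip with 1 × 10^6 viable P388 cells on day 0. Compound given ip as aqueous suspension or solution in 0.9% NaCl or 5% dextrose on days 1, 5 and 9, dosed per mg/kg body weight. Several doses bracketing LD20 were tested, six mice per dose. %ILS was calculated from median day of death of treated versus control mice. Values are optimal from at least two experiments.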

P388 [2] = assay: In vivo antitumor activity against murine lymphocytic leukemia P388 measured as optimal dose which is the highest nontoxic dose; type: functional, Mus musculus
P388 [3] = assay: In vivo antitumor activity against murine lymphocytic leukemia P388 measured as lethal dose […]; type: functional, Mus musculus; set-up: unit: mg/kg
Procedure, shortened: (§2)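 Male CD2-F1 mice (20 ± 3 g) implanted ip with 1 × 10^6 viable P388 cells on day 0. Drug given ip as aqueous suspension or solution in 0.9% NaCl or 5% dextrose on days 1, 5 and 9, dosed per body weight in mg/kg. Several dose levels bracketing the LD20 were tested, six mice per dose. Deaths before the control median day of death were counted as drug toxicity.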

P388 [4] = assay: In vivo antitumor activity against murine lymphocytic leukemia P388 measured as optimal dose; type: functional, Mus musculus; procedure, shortened: as §1
P388 [5] = assay: In vivo antitumor activity against murine lymphocytic leukemia P388 measured as percent increase in life span; type: functional, Mus musculus; procedure, shortened: as §2

Compound	ILS (P388 [1])	Optimal dose (P388 [2])	LD20 (P388 [3])	Optimal dose (P388 [4])	ILS (P388 [5])
Cl.c1ccc(CCNCc2ccc3ccc4cccc5ccc2c3c45)cc1	inactive	335 mg/kg	335		
COCC(C)(CO)NCc1ccc2ccc3cccc4ccc1c2c34 (stereo not given)			135	180 mg/kg	30%
CC(C)OCCCNCc1ccc2ccc3cccc4ccc1c2c34.Cl	inactive	120 mg/kg	180		
Cl.N#CCCNCc1ccc2ccc3cccc4ccc1c2c34	inactive	300 mg/kg	300		
CC(NCc1ccc2ccc3cccc4ccc1c2c34)C(O)c1ccccc1.Cl (stereo not given)	inactive	675 mg/kg	450		
Cl.c1cc2ccc3ccc(CNCCCNC4CCCCC4)c4ccc(c1)c2c34	inactive	200 mg/kg	134		
COCCNCc1ccc2ccc3cccc4ccc1c2c34.Cl	inactive	133 mg/kg	200		
CC(O)CCNCc1ccc2ccc3cccc4ccc1c2c34.Cl (stereo not given)	inactive	168 mg/kg	168		
Cl.c1ccc(CCCCNCc2ccc3ccc4cccc5ccc2c3c45)cc1	inactive	88 mg/kg	130		
Cl.NCCCCNCc1ccc2ccc3cccc4ccc1c2c34	inactive	19 mg/kg	28		
CCN(CC)CCNCc1ccc2ccc3cccc4ccc1c2c34.Cl	inactive	180 mg/kg	120		
CCCNCc1ccc2ccc3cccc4ccc1c2c34.Cl	inactive	225 mg/kg	150		
Cl.OCCNCCNCc1ccc2ccc3cccc4ccc1c2c34	inactive	134 mg/kg	200		
CC(C)(CO)CCCNCc1ccc2ccc3cccc4ccc1c2c34.Cl	inactive	215 mg/kg	215		
Cl.OCC(NCc1ccc2ccc3cccc4ccc1c2c34)C(O)c1ccccc1 (stereo not given)	inactive	1013 mg/kg	675		
CN(CCCN)CCCNCc1ccc2ccc3cccc4ccc1c2c34.Cl			23	23 mg/kg	20%
Cl.c1ccc(CCCNCc2ccc3ccc4cccc5ccc2c3c45)cc1	inactive	300 mg/kg	300		
CC(O)C(C)(CO)NCc1ccc2ccc3cccc4ccc1c2c34.Cl (stereo not given)			125	125 mg/kg	77%
CC(C)CC(CO)NCc1ccc2ccc3cccc4ccc1c2c34.Cl (stereo not given)	inactive	1012 mg/kg	675		
Cl.c1ccc(NCCNCc2ccc3ccc4cccc5ccc2c3c45)cc1	inactive	200 mg/kg	300		
Cl.c1ccc(CNCc2ccc3ccc4cccc5ccc2c3c45)cc1	inactive	900 mg/kg	600		

Compound	ILS (P388 [1])	Optimal dose (P388 [2])	LD20 (P388 [3])	Optimal dose (P388 [4])	ILS (P388 [5])
CN(C)CCCNCc1ccc2ccc3cccc4ccc1c2c34.Cl	inactive	127 mg/kg	85		
CC(=O)OCC(COC(C)=O)(COC(C)=O)NCc1ccc2ccc3cccc4ccc1c2c34			500	315 mg/kg	30%
Cl.OCCNCc1ccc2ccc3cccc4ccc1c2c34			220	221 mg/kg	31%
NCCCCCCNCc1ccc2ccc3cccc4ccc1c2c34	inactive	75 mg/kg	75		
Cl.OCC(NCc1ccc2ccc3cccc4ccc1c2c34)c1ccccc1 (stereo not given)	inactive	675 mg/kg	675		
Cl.OCCCCNCc1ccc2ccc3cccc4ccc1c2c34	inactive	139 mg/kg	208		
CC1(NCc2ccc3ccc4cccc5ccc2c3c45)COC(C)(C)OC1.Cl	inactive	675 mg/kg	675		
Cl.OCC(CO)(CO)NCc1ccc2ccc3cccc4ccc1c2c34			215	198 mg/kg	90%
CC(CO)(CO)NCc1ccc2ccc3cccc4ccc1c2c34.Cl			300	300 mg/kg	125%
CC(C)C(CO)(CO)NCc1ccc2ccc3cccc4ccc1c2c34.Cl			300	450 mg/kg	55%
OCC1OC(O)C(NCc2ccc3ccc4cccc5ccc2c3c45)C(O)C1O (stereo not given)			400	450 mg/kg	20%
CCN(CC)Cc1ccc2ccc3cccc4ccc1c2c34.Cl	inactive	452 mg/kg	452		
Cl.OCCCNCc1ccc2ccc3cccc4ccc1c2c34		120 mg/kg	120		20%
Cl.OC(CNCc1ccc2ccc3cccc4ccc1c2c34)c1ccccc1 (stereo not given)	inactive	450 mg/kg	450		
CCN(CC)CCCC(C)NCc1ccc2ccc3cccc4ccc1c2c34.Cl (stereo not given)	inactive	150 mg/kg	100		
CC(O)CNCc1ccc2ccc3cccc4ccc1c2c34.Cl (stereo not given)			600	300 mg/kg	28%
CCCCCC(CO)(CO)NCc1ccc2ccc3cccc4ccc1c2c34.Cl	inactive	675 mg/kg	675		
Cl.Clc1ccc(CNCc2ccc3ccc4cccc5ccc2c3c45)cc1Cl	inactive	900 mg/kg	400		
Cl.OCCCCCNCc1ccc2ccc3cccc4ccc1c2c34	inactive	131 mg/kg	196		
C=CCNCc1ccc2ccc3cccc4ccc1c2c34.Cl	inactive	550 mg/kg	369		
CCC(O)CNCc1ccc2ccc3cccc4ccc1c2c34.Cl (stereo not given)	inactive	225 mg/kg	225		

Compound	ILS (P388 [1])	Optimal dose (P388 [2])	LD20 (P388 [3])	Optimal dose (P388 [4])	ILS (P388 [5])
CC(O)CNCCNCc1ccc2ccc3cccc4ccc1c2c34.Cl (stereo not given)	inactive	150 mg/kg	150		
CC(C)(CO)NCc1ccc2ccc3cccc4ccc1c2c34.Cl			450	250 mg/kg	45%
CC(CO)(CO)NCCCc1ccc2ccc3cccc4ccc1c2c34.Cl	inactive	100 mg/kg	67.5		
CC1(C)OC[C@@H](O)[C@H](NCc2ccc3ccc4cccc5ccc2c3c45)CO1	inactive	1013 mg/kg	675		
CC(CO)NCc1ccc2ccc3cccc4ccc1c2c34.Cl (stereo not given)			600	220 mg/kg	25%
Cl.OCCN(CCO)CCCNCc1ccc2ccc3cccc4ccc1c2c34	inactive	64 mg/kg	96		
Cl.NCc1ccc2ccc3cccc4ccc1c2c34	inactive	194 mg/kg	130		
CCOCC(CO)(CO)NCc1ccc2ccc3cccc4ccc1c2c34.Cl			225	168 mg/kg	30%
CC(=O)OCC(C)(COC(C)=O)NCc1ccc2ccc3cccc4ccc1c2c34		300 mg/kg	300		65%
Cl.OCCN(CCO)Cc1ccc2ccc3cccc4ccc1c2c34	inactive	225 mg/kg	225		
CCC(CO)NCc1ccc2ccc3cccc4ccc1c2c34.Cl (stereo not given)			450	366 mg/kg	25%
CCC(CO)(CO)NCc1ccc2ccc3cccc4ccc1c2c34.Cl			340	303 mg/kg	140%
Cl.NCCCCCNCc1ccc2ccc3cccc4ccc1c2c34	inactive	116 mg/kg	20		
CC(C)(O)CNCc1ccc2ccc3cccc4ccc1c2c34.Cl	inactive		220	330 mg/kg	
CCC(COC(C)=O)(COC(C)=O)NCc1ccc2ccc3cccc4ccc1c2c34		303 mg/kg	675		40%
Cl.c1cc2ccc3ccc(CNCCCN4CCOCC4)c4ccc(c1)c2c34			150	150 mg/kg	20%
CCC(C)C(CO)NCc1ccc2ccc3cccc4ccc1c2c34.Cl (stereo not given)	inactive	675 mg/kg	675		
CC(C)C(CO)NCc1ccc2ccc3cccc4ccc1c2c34.Cl (stereo not given)			450	200 mg/kg	27%
Cl.NCCCN1CCN(CCCNCc2ccc3ccc4cccc5ccc2c3c45)CC1		37 mg/kg	37		
CN(CCO)Cc1ccc2ccc3cccc4ccc1c2c34.Cl	inactive	365 mg/kg	366		
